These results are taken from ChEMBL document CHEMBL3588768, “Synthesis and bioactivity of tripolinolate A from Tripolium vulgare and its analogs” (Bioorg Med Chem Lett, 2015).

A word on the IC50: it is the concentration that inhibits the measured activity by half. Lower therefore signals higher potency.

Structures are written as SMILES. Active and inactive are the calls of the source. The calls are words filed in the database; no cut-off is given here.

Assay [1] relates to Escherichia coli. The assay is described as follows: Antimicrobial activity against Escherichia coli after 5 to 12 hrs by micro broth dilution assay. The format is functional, organism-based. (In general: In broth dilution the organism is exposed to a series of concentrations in liquid medium.)
The subject of assay [2] is Staphylococcus aureus. Put plainly: Antimicrobial activity against Staphylococcus aureus after 5 to 12 hrs by micro broth dilution assay. The format is functional, organism-based.
For assay [3], the system named is U-251. Put plainly: Antiproliferative activity against human U251 cells after 72 hrs by sulforhodamine B assay. The format is functional, cell-based. The conditions noted are these: U-251, 72 h. Put shortly: (§1)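 Sulforhodamine B assay on glioma (U251, U87-MG) and colorectal (HCT-15, SW620) cancer cells. Cells were exposed to a range of compound concentrations for 72 h, then stained with SRB. IC50 values were derived from the dose–response. Doxorubicin served as positive control.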
(The SRB assay estimates cell density from bound dye.)

The subject of assay [4] is U-87 MG. The assay is described as follows: Antiproliferative activity against human U87MG cells after 72 hrs by sulforhodamine B assay. The format is functional, cell-based, U-87MG ATCC. Put shortly:
as §1

The subject of assay [5] is HCT-15. Put plainly: Antiproliferative activity against human HCT15 cells after 72 hrs by sulforhodamine B assay. The format is functional, cell-based. The conditions noted are these: HCT-15, 72 h. Put shortly: as §1
Assay [6] concerns SW-620. Put plainly: Antiproliferative activity against human SW620 cells after 72 hrs by sulforhodamine B assay. The conditions noted are these: SW-620, 72 h. The format is functional, cell-based. Put shortly:
as §1

The subject of assay [7] is U-87 MG. Put plainly: Induction of apoptosis in human U87MG cells assessed as late apoptotic cells at 10 uM after 72 hrs by annexin V-FITC/PI staining-based flow cytometric analysis (reference value: 3.23%). The format is functional, U-87MG ATCC. (A flow cytometer gives signals particle by particle.)
For assay [8], the system named is U-87 MG. The assay is described as follows: Induction of apoptosis in human U87MG cells assessed as early apoptotic cells at 10 uM after 72 hrs by annexin V-FITC/PI staining-based flow cytometric analysis (reference value: 3.41%). The format is functional, U-87MG ATCC.
The test system of assay [9] is U-87 MG. Put plainly: Induction of apoptosis in human U87MG cells assessed as viable cells at 10 uM after 72 hrs by annexin V-FITC/PI staining-based flow cytometric analysis (reference value: 93.12%). The format is functional, U-87MG ATCC. The conditions noted are these: read-out: Activity.
Assay [10] concerns U-87 MG. Put plainly: Induction of apoptosis in human U87MG cells assessed as total apoptotic cells at 10 uM after 72 hrs by annexin V-FITC/PI staining-based flow cytometric analysis (reference value: 6.64%). The format is functional, U-87MG ATCC.
Assay [11] relates to U-87 MG. Put plainly: Induction of apoptosis in human U87MG cells assessed as necrotic cells at 10 uM after 72 hrs by annexin V-FITC/PI staining-based flow cytometric analysis (reference value: 0.24%). The format is functional, U-87MG ATCC.

Consider `COc1cc(/C=C/C(=O)O)ccc1O`, for which the inhibition result in [1] and in assay [2] was “inactive” each time.
As for `CCCCCCCC(=O)OC/C=C/c1ccc(OC(=O)CCCCCCC)c(OC)c1`, the inhibition entry in assay [1] and in assay [2] was “inactive” in each case.
For the molecule `COc1cc(/C=C/COC(=O)C(C)C)ccc1OC(=O)C(C)C`, the IC50 in [3] was above 50 µM; in assay [4], 29.4 µM; in [5], 34.6 µM; in assay [6], 35.5 µM. Also, the inhibition result in [1] and in assay [2] was “inactive” in each case.
Consider `CCCCCCCCCCCCCCCCCCCCOC(=O)/C=C/c1ccc(O)cc1`, for which the inhibition result in assay [1] and in [2] was “inactive” in each case.
On to `CC(C)[C@H](C)/C=C/[C@@H](C)[C@H]1CCC2=C3C=CC4=CC(=O)CC[C@]4(C)[C@H]3CC[C@@]21C`, for which the inhibition result in assay [1] and in assay [2] was “inactive” throughout.
On to `O=C(/C=C/c1ccc(O)c(O)c1)O[C@@H]1C[C@](O)(C(=O)O)C[C@@H](OC(=O)/C=C/c2ccc(O)c(O)c2)[C@H]1O`, for which the inhibition result in assay [1] and in assay [2] was “inactive” each time.
Regarding `CC(C)[C@@H](C)/C=C/[C@@H](C)[C@H]1CCC2=C3C=CC4=CC(=O)CC[C@]4(C)[C@H]3CC[C@@]21C`, the inhibition entry in [1] and in [2] was “inactive” in each case.
Take `COc1cc(/C=C/COC(C)=O)ccc1OC(=O)C(C)C`: the inhibition entry in [1] and in [2] was “inactive” throughout.
Regarding `COc1cc(/C=C/COC(=O)C(C)C)ccc1OC(C)=O`, the inhibition result in assay [1] and in [2] was “inactive” in each case.
As for `CCCC(=O)Oc1ccc(/C=C/COC(C)=O)cc1OC`, the IC50 came out at 45.7 µM in [3], 10.5 µM in [4], 17.1 µM in assay [5] and 7.59 µM in assay [6]. The inhibition result in assay [1] and in [2] was “inactive” in each case.
As for `O=c1c(O[C@@H]2O[C@H](CO)[C@@H](O)[C@H](O)[C@H]2O)c(-c2ccc(O)cc2)oc2cc(O)cc(O)c12` [ASTRAGALIN], the IC50 in [3] turned out to be 37.6 µM; in assay [4], 3.12 µM; in [5] it was 23.5 µM; in assay [6], 4.6 µM. Further, the inhibition result in assay [1] and in assay [2] was “inactive” throughout.
Turning to `COc1cccc2c1C(=O)c1c(O)c3c(c(O)c1C2=O)C[C@@](O)(C(=O)CO)C[C@@H]3O[C@H]1C[C@H](N)[C@H](O)[C@H](C)O1` [DOXORUBICIN], the IC50 was 2.2 µM in assay [3], 0.93 µM in assay [4], 1.13 µM in [5] and 1.33 µM in assay [6]. Also, the Activity in [7] is 11.02%; in [8], 20.15%; in assay [10], 31.17%; in assay [11] it was 0.6%. For the same molecule, the inhibition result in assay [1] and in assay [2] was “inactive” in each case. Moreover, the viability at 10 µM in [9] is 68.2%.
Turning to `CC1=C(C)C(=O)C(CC[C@](C)(O)CCC[C@H](C)CCC[C@H](C)CCCC(C)C)=C(C)C1=O`, the inhibition result in [1] and in assay [2] was “inactive” each time.
Consider `CCC(=O)OC/C=C/c1ccc(OC(=O)CC)c(OC)c1`, for which the IC50 in assay [3] is 52.6 µM; in assay [4], 28.8 µM; in [5], 29.6 µM; in [6], 47.4 µM. Further, the inhibition entry in assay [1] and in assay [2] was “inactive” each time.
Consider `COC(=O)/C=C/c1ccc(O)c(OC)c1`, for which the inhibition result in assay [1] and in [2] was “inactive” each time.
With `COc1cc(/C=C/CO)ccc1O`, the inhibition result in assay [1] and in assay [2] was “inactive” each time.
Regarding `COc1cc(/C=C/COC(=O)CC(C)C)ccc1OC(=O)CC(C)C`, the inhibition result in assay [1] and in [2] was “inactive” throughout.
In the case of `CCCCCC(=O)OC/C=C/c1ccc(OC(=O)CCCCC)c(OC)c1`, the inhibition entry in [1] and in assay [2] was “inactive” in each case.
Consider `CC[C@H](C)C(=O)OC/C=C/c1ccc(OC(=O)[C@@H](C)CC)c(OC)c1`, for which the inhibition result in assay [1] and in assay [2] was “inactive” each time.
`C/C(=C\CO)CCC[C@H](C)CCC[C@H](C)CCCC(C)C` [TRANS-PHYTOL]: the IC50 in [3] was 27.8 µM; in [4] it was 8.02 µM; in [5], 22.5 µM; in assay [6], 5.85 µM. Further, the inhibition entry in assay [1] and in [2] was “inactive” throughout.
On to `CC[C@H](C)C(=O)OC/C=C/c1ccc(OC(C)=O)c(OC)c1`, for which the IC50 came to 28.1 µM in assay [3], 15 µM in [4], 34.1 µM in assay [5] and 21.9 µM in assay [6]. Also, the inhibition entry in assay [1] and in [2] was “inactive” in each case.
Take `O=C(/C=C/c1ccc(O)c(O)c1)O[C@@H]1[C@H](O)C[C@@](O)(C(=O)O)C[C@H]1OC(=O)/C=C/c1ccc(O)c(O)c1`: the inhibition entry in assay [1] and in [2] was “inactive” in each case.
As to `CCCC(=O)c1c(O)cc(O)cc1O[C@@H]1O[C@H](CO)[C@@H](O)[C@H](O)[C@H]1O`, the IC50 in [3] worked out at 19.7 µM; in [4] it was 3.89 µM; in assay [5] it was 1.91 µM; in assay [6] it was 0.41 µM. Moreover, the inhibition result in [1] and in assay [2] was “inactive” each time.
As to `CCC(=O)Oc1ccc(/C=C/COC(C)=O)cc1OC`, the inhibition entry in assay [1] and in [2] was “inactive” in each case.
In the case of `CCCCCCC(=O)OC/C=C/c1ccc(OC(=O)CCCCCC)c(OC)c1`, the inhibition entry in assay [1] and in [2] was “inactive” in each case.
As for `CCCC(=O)OC/C=C/c1ccc(OC(=O)CC(C)C)c(OC)c1`, the inhibition entry in [1] and in assay [2] was “inactive” throughout.
On to `CCC(=O)OC/C=C/c1ccc(OC(C)=O)c(OC)c1`, for which the inhibition entry in assay [1] and in [2] was “inactive” in each case.
As to `CCCC(=O)OC/C=C/c1ccc(OC(C)=O)c(OC)c1`, the IC50 in assay [3] amounted to 33.3 µM; in [4], 18.5 µM; in [5], 22.8 µM; in [6] it was 10.2 µM. The inhibition entry in assay [1] and in assay [2] was “inactive” throughout.
In the case of `CCCC(=O)OC/C=C/c1ccc(OC(=O)CCC)c(OC)c1`, the IC50 in assay [3] is above 50 µM; in assay [4] it was 17.3 µM; in [5] it was 28.8 µM; in assay [6], 7.85 µM. Besides, the inhibition entry in [1] and in [2] was “inactive” each time.
In the case of `O=C(/C=C/c1ccc(O)c(O)c1)O[C@H]1[C@H](O)C[C@](O)(C(=O)O)C[C@H]1OC(=O)/C=C/c1ccc(O)c(O)c1`, the inhibition result in assay [1] and in assay [2] was “inactive” each time.
As to `CCCCCCCCCCCCCCCCCCCCOC(=O)/C=C/c1ccc(O)c(OC)c1`, the IC50 in assay [3] came out at 26.8 µM; in assay [4], 5.24 µM; in assay [5] it was 15.1 µM; in assay [6] it was 5.25 µM. Further, the inhibition entry in [1] and in assay [2] was “inactive” each time.
As for `CCCCC(=O)OC/C=C/c1ccc(OC(=O)CCCC)c(OC)c1`, the inhibition entry in assay [1] and in assay [2] was “inactive” in each case.
As to `CCCC(=O)Oc1ccc(/C=C/COC(=O)CC(C)C)cc1OC`, the inhibition entry in assay [1] and in assay [2] was “inactive” throughout.
